The source made the active and inactive calls. No cut-off for these calls is given here.
How the values were obtained:
Enterococcus = test: Antibacterial activity against Enterococcus 89 by two-fold agar dilution method; type: functional
Summary of the method: (§1)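 MIC determined by twofold serial dilution in brain-heart infusion agar. Values are reported in µg/mL.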

Pasteurella multocida = test: Antibacterial activity against Pasteurella multocida 10544 by two-fold agar dilution method; type: functional; summary of the method: as §1
Proteus mirabilis [1] = test: Antibacterial activity against Proteus mirabilis infected in sc dosed mouse assessed as protection against bacterial infection; type: functional
Summary of the method: (§2)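 Mice were challenged intraperitoneally with Proteus mirabilis, and compound was given by the line's route (oral or subcutaneous). The CD50 is the total dose in mg/kg that protects 50% of challenged mice.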

Proteus mirabilis [2] = test: Antibacterial activity against Proteus mirabilis infected in po dosed mouse assessed as protection against bacterial infection; type: functional; summary of the method: as §2
Salmonella typhi = test: Antibacterial activity against Salmonella typhi by two-fold agar dilution method; type: functional, Salmonella enterica subsp. enterica serovar Typhi; details: Salmonella enterica
Summary of the method: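 MIC in µg/mL by twofold serial agar dilution on brain-heart infusion agar.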

Proteus mirabilis [3] = test: Antibacterial activity against Proteus mirabilis by two-fold agar dilution method; type: functional; summary of the method: as §1
Staphylococcus aureus [4] = test: Antibacterial activity against Staphylococcus aureus Smith by two-fold agar dilution method; type: functional; summary of the method: as §1
Proteus vulgaris = test: Antibacterial activity against Proteus vulgaris by two-fold agar dilution method; type: functional; summary of the method: as §1
Klebsiella pneumoniae = test: Antibacterial activity against Klebsiella pneumoniae 8045 by two-fold agar dilution method; type: functional; summary of the method: as §1
Pseudomonas aeruginosa = test: Antibacterial activity against Pseudomonas aeruginosa by two-fold agar dilution method; type: functional, organism-based; summary of the method: as §1
Streptococcus pyogenes = test: Antibacterial activity against Streptococcus pyogenes C-203 by two-fold agar dilution method; type: functional; summary of the method: as §1
Escherichia coli = test: Antibacterial activity against Escherichia coli Juhl by two-fold agar dilution method; type: functional; summary of the method: as §1
Staphylococcus aureus [5] = test: Antibacterial activity against Staphylococcus aureus 45 by two-fold agar dilution method; type: functional; summary of the method: as §1

Compound	MIC (Enterococcus) [µg/mL]	MIC (Pasteurella multocida) [µg/mL]	CD50 (Proteus mirabilis [1]) [mg/kg]	CD50 (Proteus mirabilis [2]) [mg/kg]	MIC (Salmonella typhi) [µg/mL]	MIC (Proteus mirabilis [3]) [µg/mL]	MIC (Staphylococcus aureus [4]) [µg/mL]	MIC (Proteus vulgaris) [µg/mL]	MIC (Klebsiella pneumoniae) [µg/mL]	Activity (Pseudomonas aeruginosa)	MIC (Streptococcus pyogenes) [µg/mL]	MIC (Escherichia coli) [µg/mL]	MIC (Staphylococcus aureus [5]) [µg/mL]
CC(=O)N/N=C(\C)C1=C(O)[C@H](N)[C@@H]2Cc3c(c(O)c4c(O)c(C)ccc4c3C)C(=O)[C@]2(O)C1=O.Cl	12.5	0.78	25	50	6.2	6.2	12.5	6.2	6.2	inactive	6.2	12.5	12.5
C/C(=N\N1CCN(CCO)CC1)C1=C(O)[C@H](N)[C@@H]2Cc3c(c(O)c4c(O)c(C)ccc4c3C)C(=O)[C@]2(O)C1=O.Cl	6.2	0.39	25	100	1.56	3.1	6.2	3.1	1.56	inactive	3.1	6.2	12.5
C/C(=N\N1CCN(C)CC1)C1=C(O)[C@H](N)[C@@H]2Cc3c(c(O)c4c(O)c(C)ccc4c3C)C(=O)[C@]2(O)C1=O.Cl	12.5	0.78	12.5	25	3.1	6.2	6.2	6.2	3.1	inactive	3.1	6.2	6.2
C/C(=N\NC(N)=S)C1=C(O)[C@H](N)[C@@H]2Cc3c(c(O)c4c(O)c(C)ccc4c3C)C(=O)[C@]2(O)C1=O.Cl	100	3.1	–	–	25	50	50	50	25	inactive	25	100	50
C/C(=N\Nc1ccccc1)C1=C(O)[C@H](N)[C@@H]2Cc3c(c(O)c4c(O)c(C)ccc4c3C)C(=O)[C@]2(O)C1=O.Cl	12.5	0.78	–	–	25	50	6.2	50	12.5	inactive	6.2	50	6.2
CCCC(=O)N/N=C(\C)C1=C(O)[C@H](N)[C@@H]2Cc3c(c(O)c4c(O)c(C)ccc4c3C)C(=O)[C@]2(O)C1=O.Cl	50	1.56	–	–	12.5	12.5	50	12.5	12.5	inactive	25	50	50
C/C(=N\N1CCOC1=O)C1=C(O)[C@H](N)[C@@H]2Cc3c(c(O)c4c(O)c(C)ccc4c3C)C(=O)[C@]2(O)C1=O.Cl	25	1.6	–	–	25	12.5	25	6.2	25	inactive	25	25	25
C/C(=N\NC(=O)c1ccc(N)cc1)C1=C(O)[C@H](N)[C@@H]2Cc3c(c(O)c4c(O)c(C)ccc4c3C)C(=O)[C@]2(O)C1=O.Cl (stereo in doubt)	50	1.56	–	–	12.5	12.5	50	12.5	12.5	inactive	25	50	50
C/C(=N\c1ccc(Cl)cc1)C1=C(O)[C@H](N)[C@@H]2Cc3c(c(O)c4c(O)c(C)ccc4c3C)C(=O)[C@]2(O)C1=O.Cl	25	0.39	–	–	3.1	3.1	6.2	1.56	3.1	inactive	6.2	25	6.2
C/C(=N\NCCN(C)C)C1=C(O)[C@H](N)[C@@H]2Cc3c(c(O)c4c(O)c(C)ccc4c3C)C(=O)[C@]2(O)C1=O.Cl	100	3.1	–	–	25	25	50	25	25	inactive	50	50	50
C/C(=N\c1ccc(CC(=O)O)cc1)C1=C(O)[C@H](N)[C@@H]2Cc3c(c(O)c4c(O)c(C)ccc4c3C)C(=O)[C@]2(O)C1=O.Cl	12.5	0.39	–	–	1.5	3.1	6.2	1.56	1.56	inactive	3.1	6.2	6.2
CCCNC(=O)N/N=C(\C)C1=C(O)[C@H](N)[C@@H]2Cc3c(c(O)c4c(O)c(C)ccc4c3C)C(=O)[C@]2(O)C1=O.Cl	50	0.78	–	–	6.2	6.2	25	6.2	6.2	inactive	12.5	25	25
C/C(=N\c1ccccc1)C1=C(O)[C@H](N)[C@@H]2Cc3c(c(O)c4c(O)c(C)ccc4c3C)C(=O)[C@]2(O)C1=O.Cl	25	1.56	–	–	6.2	6.2	12.5	6.2	12.5	inactive	12.5	25	12.5
C/C(=N\N1CCOCC1)C1=C(O)[C@H](N)[C@@H]2Cc3c(c(O)c4c(O)c(C)ccc4c3C)C(=O)[C@]2(O)C1=O.Cl	12.5	0.78	–	–	3.1	12.5	12.5	6.2	6.2	inactive	12.5	25	12.5
C/C(=N\NC(=O)Nc1ccccc1Cl)C1=C(O)[C@H](N)[C@@H]2Cc3c(c(O)c4c(O)c(C)ccc4c3C)C(=O)[C@]2(O)C1=O.Cl	100	6.2	–	–	50	50	50	50	50	inactive	25	100	100
COc1ccc(/N=C(\C)C2=C(O)[C@H](N)[C@@H]3Cc4c(c(O)c5c(O)c(C)ccc5c4C)C(=O)[C@]3(O)C2=O)cc1.Cl	6.2	0.78	–	–	3.1	6.2	12.5	3.1	3.1	inactive	3.1	25	12.5

Reference: ChEMBL document CHEMBL3244289, “Synthesis and antibacterial activity of 2'-substituted chelocardin analogues” (1979)
